# Activity calls are given as the source filed them. The rule behind the calls is not given here.
# Key:
# BMDC [1] = test: Inhibition of LPS-induced immune response in C57BL/6 mouse BMDC assessed as reduction in IL-12p70 secretion up to 25 uM pretreated for 30 mins followed by LPS-challenge measured after 6 hrs by ELISA; assay type: functional, cell-based
# Outline: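 Mouse BMDCs (female C57BL/6 bone marrow, GM-CSF-derived, ≥90% CD11c+ on day 7) pretreated 30 min with graded compound concentrations, then stimulated with LPS 50 ng/mL for 6 h. Supernatant TNF-α, IL-6, IL-10 and IL-12p70 quantified by sandwich ELISA. Mean ± SEM vs LPS-only cells; experiments repeated at least three times.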
# BMDC [2] = test: Inhibition of LPS-induced immune response in C57BL/6 mouse BMDC assessed as increase in IL10 secretion at 25 uM treated 6 hrs post LPS-challenge measured after 30 mins by ELISA; assay type: functional, cell-based
# Outline: (§1)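 Bone marrow DCs from 6-week-old female C57BL/6 mice, RBC-lysed, cultured in RPMI-1640/10% FBS with 10 ng/mL rmGM-CSF, 37 °C, 5% CO2. Cells given LPS 50 ng/mL for 6 h, then 25 μM compound added for 30, 60, 90 or 120 min. Supernatant TNF-α, IL-6, IL-10, IL-12p70 measured by sandwich ELISA. Mean ± SEM, compared with LPS-only DCs.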
# BMDC [3] = test: Inhibition of LPS-induced immune response in C57BL/6 mouse BMDC assessed as reduction in IL-6 secretion at 25 uM treated 6 hrs post LPS-challenge measured after 60 to 120 mins by ELISA; assay type: functional, cell-based; outline: as §1
# BMDC [4] = test: Inhibition of LPS-induced immune response in C57BL/6 mouse BMDC assessed as increase in IL10 secretion at 25 uM treated 6 hrs post LPS-challenge measured after 60 to 120 mins by ELISA; assay type: functional, cell-based; outline: as §1
# BMDC [5] = test: Increase in microRNA187 expression in LPS-induced C57BL/6 mouse BMDC at 25 uM pretreated for 30 mins followed by LPS-challenge measured after 6 hrs by qRT-PCR analysis; assay type: functional, cell-based
# Outline: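 Total RNA was extracted from BMDCs with TRIzol and reverse transcribed. miR-146a, miR-155 and miR-187 were quantified by real-time qPCR with gene-specific primers.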
# Mus musculus [6] = test: Antiinflammatory activity in Balb/c mouse model of LPS-induced endotoxemia assessed as reduction in serum ALT level at 1 mg/kg, ip pretreated for 1 hr followed by LPS-challenge measured after 12 hrs by ELISA; assay type: functional, organism-based
# Outline: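 In BALB/c mice, 1 mg·kg−1 i.p. was given 1 h before LPS 10 mg·kg−1 i.p. After 12 h, serum AST, ALT and BUN were measured by ELISA. Means ± SEM.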
# BMDC [7] = test: Inhibition of Escherichia coli DH5alpha infection-induced immune response in C57BL/6 mouse BMDC assessed as reduction in IL-6 secretion at 25 uM pretreated for 30 mins followed by Escherichia coli DH5alpha infection for 6 hrs by ELISA; assay type: functional, cell-based
# Outline: (§2)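 C57BL/6 BMDCs received 25 μM compound and E. coli DH5α, 3 × 10^6 CFU·mL−1. Schedules were: compound 30 min before a 6 h infection; co-addition for 6 h; or compound for 30, 60, 90 or 120 min plus 6 h infection. Supernatant TNF-α, IL-6, IL-10 and IL-12p70 were measured by ELISA. At least three experiments in triplicate.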
# BMDC [8] = test: Inhibition of Escherichia coli DH5alpha infection-induced immune response in C57BL/6 mouse BMDC assessed as reduction in IL-12p70 secretion at 25 uM pretreated for 30 mins followed by Escherichia coli DH5alpha infection for 6 hrs by ELISA; assay type: functional, cell-based; outline: as §2
# BMDC [9] = test: Inhibition of Escherichia coli DH5alpha infection-induced immune response in C57BL/6 mouse BMDC assessed as increase in IL10 secretion at 25 uM pretreated for 30 mins followed by Escherichia coli DH5alpha infection for 6 hrs by ELISA; assay type: functional, cell-based; outline: as §2
# BMDC [10] = test: Inhibition of Escherichia coli DH5alpha infection-induced immune response in C57BL/6 mouse BMDC assessed as reduction in IL-6 secretion at 25 uM pretreated for 60 to 120 mins followed by Escherichia coli DH5alpha infection for 6 hrs by ELISA; assay type: functional, cell-based; outline: as §2
# BMDC [11] = test: Inhibition of Escherichia coli K1 infection-induced immune response in C57BL/6 mouse BMDC assessed as reduction in TNFalpha secretion at 25 uM pretreated for 30 mins followed by Escherichia coli K1 infection for 6 hrs by ELISA; assay type: functional, cell-based
# Outline: (§3)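 BMDCs from C57BL/6 mice were given 25 μM compound and E. coli K1, […]. Timing was: compound 30 min before a 6 h infection; cotreatment for 6 h; or compound for 30–120 min with 6 h infection. Supernatant cytokines (TNF-α, IL-6, IL-10, IL-12p70) were measured by ELISA. At least three experiments in triplicate.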
# BMDC [12] = test: Inhibition of Escherichia coli K1 infection-induced immune response in C57BL/6 mouse BMDC assessed as reduction in IL-6 secretion at 25 uM pretreated for 60 to 120 mins followed by Escherichia coli K1 infection for 6 hrs by ELISA; assay type: functional, cell-based; outline: as §3
# Mus musculus [13] = test: Antiseptic activity in Balb/c mouse model of Escherichia coli K1 infection-induced sepsis assessed as increase in serum IL10 level at 1 mg/kg, ip pretreated for 1 hr followed by Escherichia coli K1 infection measured after 2 hrs by ELISA; assay type: functional, organism-based
# Outline: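 BALB/c mice received 1 mg·kg−1 i.p. 1 h before i.p. E. coli K1 RS218, 1 × 10^6 CFU per mouse. Serum was collected at 2 h, and TNF-α, IL-6 and IL-10 were quantified by sandwich ELISA. Means ± SEM.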
# Mus musculus [14] = test: Antiseptic activity in Balb/c mouse model of Escherichia coli K1 infection-induced sepsis assessed as reduction in serum AST level at 1 mg/kg, ip pretreated for 1 hr followed by Escherichia coli K1 infection measured after 2 hrs by ELISA; assay type: functional, organism-based
# Mus musculus [15] = test: Antiseptic activity in Balb/c mouse model of Escherichia coli K1 infection-induced sepsis assessed as reduction in serum blood urea nitrogen level at 1 mg/kg, ip pretreated for 1 hr followed by Escherichia coli K1 infection measured after 2 hrs by ELISA; assay type: functional, organism-based
# Mus musculus [16] = test: Antiseptic activity in Balb/c mouse model of Escherichia coli K1 infection-induced sepsis assessed as reduction in bacterial count in kidneys at 1 mg/kg, ip pretreated for 1 hr followed by Escherichia coli K1 infection measured after 12 hrs; assay type: functional, organism-based
# Outline: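 Pretreatment was 1 mg·kg−1 i.p. 1 h before i.p. E. coli K1 (1 × 10^6 CFU per mouse) in BALB/c mice. At 12 h, lungs, liver and kidneys were homogenized in PBS and diluted 1:1000. 10 μL was plated on LB agar, incubated 24 h at 37 °C, and colonies counted.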
# Mus musculus [17] = test: Antiseptic activity in Balb/c mouse model of Escherichia coli K1 infection-induced sepsis assessed as increase in survival rate at 1 mg/kg, ip pretreated for 1 hr followed by Escherichia coli K1 infection measured over 72 hrs relative to control; assay type: functional
# Outline: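 BALB/c mice dosed i.p. 1 h before i.p. E. coli K1 strain RS218 (O18:K1:H7) challenge, 1 × 10^7 CFU per mouse, diluted in LB broth; n = 10; survival monitored over 72 h.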
smiles,measurement,setting,value
COc1ccc(-c2oc3cc(O)cc(O)c3c(=O)c2O)cc1O [TAMARIXETIN],inhibition,BMDC [1],Active
same,inhibition,BMDC [2],Active
same,inhibition,BMDC [3],inactive
same,inhibition,BMDC [4],inactive
same,Activity,BMDC [5],Active
same,Activity,Mus musculus [6],Active
same,inhibition,BMDC [7],Active
same,inhibition,BMDC [8],Active
same,inhibition,BMDC [9],Active
same,inhibition,BMDC [10],inactive
same,inhibition,BMDC [11],Active
same,inhibition,BMDC [12],inactive
same,Activity,Mus musculus [13],Active
same,Activity,Mus musculus [14],Active
same,Activity,Mus musculus [15],Active
same,Activity,Mus musculus [16],Active
same,Activity,Mus musculus [17],80%

# Source: ChEMBL document CHEMBL4145607, “Tamarixetin Exhibits Anti-inflammatory Activity and Prevents Bacterial Sepsis by Increasing IL-10 Production” (J Nat Prod, 2018)
